Results published in PMC2843818 (Bioorganic & medicinal chemistry letters, 2010).

Legend:
hS1P1 [1] = biological target: T1, hS1P1 (Homo sapiens, UniProt P21453); assay: Calcium mobilization Gi assay, S1P1; type: cell-based; details: for EC50 S1P1: calcium mobilization Gi assay, whole cell
human S1P3 = human S1P3 (Homo sapiens, UniProt Q99500); assay: Calcium mobilization Gi assay, S1P3; type: cell-based; details: for EC50 S1P3: calcium mobilization Gi assay, whole cell
lymphopenia = assay: Mouse lymphopenia; type: in vivo; details: for duration of sustained lymphopenia: mouse PK/PD study
Procedure, shortened: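 Mouse PK/PD study with single doses of test compound at 1 or 2 mg/kg. Lymphopenia was followed over time to find how long it lasted. Pharmacokinetics were measured in parallel: oral bioavailability, half-life, clearance, volume, and percent in vivo phosphorylation.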

hS1P1 [2] = biological target: T1, hS1P1; assay: Calcium mobilization Gq assay, S1P1; type: cell-based; details: for EC50 S1P1: calcium mobilization Gq assay, whole cell

T1 sequence (P21453 whole entry): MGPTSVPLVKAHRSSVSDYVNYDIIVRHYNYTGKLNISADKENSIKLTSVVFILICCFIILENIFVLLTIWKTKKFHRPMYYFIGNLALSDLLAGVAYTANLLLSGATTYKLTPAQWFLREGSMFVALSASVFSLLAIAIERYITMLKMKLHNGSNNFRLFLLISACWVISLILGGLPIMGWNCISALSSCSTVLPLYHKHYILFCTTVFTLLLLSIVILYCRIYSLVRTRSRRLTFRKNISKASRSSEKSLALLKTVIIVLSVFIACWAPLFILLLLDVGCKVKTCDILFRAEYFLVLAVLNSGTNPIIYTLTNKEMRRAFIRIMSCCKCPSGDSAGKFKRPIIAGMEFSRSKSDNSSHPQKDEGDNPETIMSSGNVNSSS
Sequence of human S1P3 (Q99500 whole entry): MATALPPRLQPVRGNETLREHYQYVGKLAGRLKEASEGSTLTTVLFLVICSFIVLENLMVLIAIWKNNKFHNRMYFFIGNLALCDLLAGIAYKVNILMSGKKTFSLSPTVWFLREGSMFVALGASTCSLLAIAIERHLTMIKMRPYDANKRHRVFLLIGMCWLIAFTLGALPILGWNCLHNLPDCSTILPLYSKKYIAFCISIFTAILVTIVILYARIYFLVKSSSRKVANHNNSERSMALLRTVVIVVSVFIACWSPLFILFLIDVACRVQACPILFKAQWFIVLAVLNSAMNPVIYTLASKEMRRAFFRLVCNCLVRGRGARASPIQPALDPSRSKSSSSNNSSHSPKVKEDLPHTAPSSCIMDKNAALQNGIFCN

`CCCCCCCCc1ccc2c(c1)CC[C@@H](C(N)(CO)COP(=O)(O)O)C2` (single isomer, unassigned) [(2’R)-3-P isomer 1] was tested, and the “fold less potent at S1P1 than (S)-FTY720-P” value (hS1P1 [1]; Gi assay) was 6 fold and the “fold less potent at S1P3 than (S)-FTY720-P” value (human S1P3; Gi assay) was 2 fold.

`CCCCCCCCc1ccc2c(c1)CC[C@H]([C@@](C)(N)CO)C2` [(2R, 2’S)-5, (−)-(R)-2-amino-2-((S)-6-octyl-1,2,3,4-tetrahydronaphthalen-2-yl) propan-1-ol] was tested, and the “duration of sustained lymphopenia” value (lymphopenia; 1 mg/kg dose) was “one-week”.

With `CCCCCCCCc1ccc2c(c1)CC[C@H]([C@](C)(N)COP(=O)(O)O)C2` [(2S, 2’S)-6] the S1P1/S1P3 selectivity (hS1P1 [1]; Gi assay) was “great S1P1/S1P3 selectivity”, the “EC50 S1P1” value (hS1P1 [1]) was “significantly less active” and the “EC50 S1P3” value (human S1P3) was “no activity”. For the same compound, the “EC50 S1P1” value (hS1P1 [2]) was “not active”.

For `CCCCCCCCc1ccc2c(c1)CC[C@@H]([C@@](C)(N)COP(=O)(O)O)C2` [(2R, 2’R)-6], the “EC50 S1P1” value (hS1P1 [2]) was “very active”.

In the case of `CCCCCCCCc1ccc(CC[C@@](N)(CO)COP(=O)(O)O)cc1` [(R)-FTY720-P, reference compound], the “EC50 S1P3” value (human S1P3) is reported as “not active” and the “EC50 S1P1” value (hS1P1 [2]) is reported as “not active”.

In the case of `CCCCCCCCc1ccc2c(c1)CC[C@@H](C(N)(CO)CO)C2` [(2’R)-3], the “duration of sustained lymphopenia” value (lymphopenia; 2 mg/kg dose) is reported as 72 h.

In the case of `CCCCCCCCc1ccc2c(c1)CC[C@@H]([C@](C)(N)CO)C2` [(2S, 2’R)-5], the ED50 (lymphopenia; Mus musculus, read-out: Mouse Lymphopenia ED50) is reported as > 5 mg/kg and the “Mouse Lymphopenia ED50” value (lymphopenia) is reported as “not active”.

`CCCCCCCCc1ccc2c(c1)CC[C@@H](C(N)(CO)COP(=O)(O)O)C2` (single isomer, unassigned) [(2’R)-3-P isomer 2] was tested, and the “EC50 S1P3” value (human S1P3) was “not active”.

`CCCCCCCCc1ccc2c(c1)CC[C@H]([C@@](C)(N)COP(=O)(O)O)C2` [(2R, 2’S)-6] was tested, and the “selectivity of S1P1 over S1P3” value (hS1P1 [2]; Gq assay, compared to FTY720) was “moderate selectivity” and the “EC50 S1P1” value (hS1P1 [2]) was “very active”.

For `CCCCCCCCc1ccc2c(c1)CC[C@@H]([C@](C)(N)COP(=O)(O)O)C2` [(2S, 2’R)-6], the S1P1/S1P3 selectivity (hS1P1 [1]; Gi assay) was “great S1P1/S1P3 selectivity”, the “EC50 S1P1” value (hS1P1 [1]) was “significantly less active” and the “EC50 S1P3” value (human S1P3) was “no activity”.

`CCCCCCCCc1ccc2c(c1)CC[C@H]([C@](C)(N)CO)C2` [(2S, 2’S)-5] was tested, and the “Mouse Lymphopenia ED50” value (lymphopenia) was “not active”.
